The source of these data is ChEMBL document CHEMBL4622950, “The synthesis and antituberculosis activity of 5-alkynyl uracil derivatives” (Bioorg Med Chem Lett, 2020).

Data set [1] in a line: Cytotoxicity against African green monkey Vero cells assessed as reduction in cell viability by MTT assay. Format: cell-based. As to conditions: chlorocebus sabaeus. In a few lines:
(§1)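 Viability read by the standard formazan (MTT) method. CC50 is the concentration giving a 50% decrease in cell viability, reported in µM as CC50±SD.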
A general note: Tetrazolium assays rely on reduction of a dye to a coloured formazan, in cell work by metabolically active cells.

In data set [2] the test system is Mycobacterium tuberculosis. The data set can be described thus: Antitubercular activity against Mycobacterium tuberculosis H37Ra assessed as bacterial growth inhibition by MABA. Format: functional. In a few lines:
(§2)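 Whole-cell growth inhibition of Mycobacterium bovis and M. tuberculosis H37Ra, read quantitatively by Microplate Alamar Blue Assay (alamar blue reagent). Compounds were tested across 1 to 100 µg/ml. Activity was expressed as MIC50 (µg/ml) from this concentration series.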

For data set [3], the system named is Mycobacterium tuberculosis. The data set can be described thus: Antitubercular activity against Mycobacterium tuberculosis H37Ra assessed as bacterial growth inhibition at 50 to 100 ug/ml by MABA relative to control. Format: functional. For orientation: Resazurin is reduced to fluorescent resorufin, in cell work by metabolically active cells.
Data set [4] is described as follows: Cytotoxicity against human A549 cells assessed as reduction in cell viability by MTT assay. The format is cell-based. In a few lines: as §1
The nature of data set [5]: Cytotoxicity against human MRC5 cells assessed as reduction in cell viability by MTT assay. The format is cell-based. In a few lines:
as §1

Data set [6] relates to Mycobacterium tuberculosis. The experiment in a line: Antitubercular activity against Mycobacterium tuberculosis H37Ra assessed as bacterial growth inhibition at 100 ug/ml by MABA relative to control. The format is functional. The following applies: read-out: GI.
The test system of data set [7] is Mycobacterium tuberculosis. The experiment in a line: Antitubercular activity against Mycobacterium tuberculosis H37Ra assessed as bacterial growth inhibition at 1 to 5 ug/ml by MABA relative to control. The format is functional.
Data set [8] concerns Mycobacterium tuberculosis. The data set can be described thus: Antitubercular activity against Mycobacterium tuberculosis H37Ra assessed as bacterial growth inhibition by MABA relative to control. The format is functional. In a few lines: as §2
The test system of data set [9] is Mycobacterium tuberculosis. The data set can be described thus: Antitubercular activity against Mycobacterium tuberculosis H37Ra assessed as bacterial growth inhibition at 10 ug/ml by MABA relative to control. The format is functional. As to conditions: read-out: GI.
The test system of data set [10] is Mycobacterium tuberculosis. The data set can be described thus: Antitubercular activity against Mycobacterium tuberculosis H37Ra assessed as bacterial growth inhibition at 50 ug/ml by MABA relative to control. The format is functional. As to conditions: read-out: GI.
Data set [11] relates to Mycobacterium tuberculosis. The experiment in a line: Antitubercular activity against Mycobacterium tuberculosis H37Ra assessed as bacterial growth inhibition at 25 ug/ml by MABA relative to control. Format: functional. The following applies: read-out: GI.
The subject of data set [12] is Mycobacterium tuberculosis. The data set can be described thus: Antitubercular activity against Mycobacterium tuberculosis H37Ra assessed as bacterial growth inhibition at 5 ug/ml by MABA relative to control. Format: functional. As to conditions: read-out: GI.
Data set [13] has as its system Mycobacterium tuberculosis. The experiment in a line: Antitubercular activity against Mycobacterium tuberculosis H37Ra assessed as bacterial growth inhibition at 1 ug/ml by MABA relative to control. The format is functional. The following applies: read-out: GI.

In brackets after ≈: the same amount, converted by molar mass.

Turning to `O=c1[nH]cc(C#Cc2ccccc2)c(=O)[nH]1`, the CC50 – broadly, the concentration that lowers cell viability or growth by half – in data set [1] worked out at 254 µM; in [4], 248 µM; in data set [5], 75.1 µM. The MIC50 (usually the lowest concentration that inhibits either 50% of growth or 50% of the strains tested, depending on the study) in [2] is 18.2 mg/L (≈ 85.8 µM). Further, the “growth inhibition (GI)” value in data set [3] came to 90%.
For the molecule `O=c1[nH]cc(C#CC2CCCCC2)c(=O)[nH]1`, the CC50 in data set [1] is 247 µM; in data set [4], 245 µM; in data set [5], 62.8 µM. Besides, the MIC50 in data set [2] came out at 2.8 mg/L (≈ 12.8 µM). Further, in [6], the inhibition of growth at 100 µg/mL turned out to be 90%. For the same molecule, the “growth inhibition (GI)” value in [7] came out at 50%.
`CCCCCCC#Cc1c[nH]c(=O)[nH]c1=O`: the 50% cytotoxic concentration (CC50) in data set [1] came out at 250 µM; in data set [4], 249 µM; in [5] it was 94.9 µM. Moreover, the “growth inhibition (GI)” value in data set [8] is reported as 0%.
Regarding `O=c1[nH]c(=O)n([C@@H]2O[C@H](CO)[C@@H](O)[C@H]2O)cc1C#CC1CC1`, the inhibition of growth at 10 µg/mL in data set [9] was found to be 70%. The values for the CC50 in [1], in [4] and in [5] were 133 µM, 115 µM and 24.2 µM, respectively. In [6], the inhibition of growth at 100 µg/mL is 90%. The “growth inhibition (GI)” value in data set [7] was found to be 50%.
As for `CCCCCCC#Cc1cn([C@@H]2O[C@H](CO)[C@@H](O)[C@H]2O)c(=O)[nH]c1=O`, the inhibition of growth at 10 µg/mL in data set [9] was 0%. The CC50 is 111 µM in data set [1], 87.2 µM in data set [4] and 15.7 µM in [5]. For the same molecule, the MIC50 in data set [2] was under 50 mg/L. In addition, the inhibition of growth at 100 µg/mL in data set [6] was found to be 90%.
As to `CC#Cc1c[nH]c(=O)[nH]c1=O`, the cytotoxic concentration (CC50) in [1] stood at 262 µM; in data set [4] it was 256 µM; in data set [5] it was 117 µM. Also, the “growth inhibition (GI)” value in data set [8] is given as 0%.
In the case of `CCC#Cc1c[nH]c(=O)[nH]c1=O`, the figures for the CC50 in data set [1], in [4] and in [5] were 263 µM, 253 µM and 120 µM, respectively. The “growth inhibition (GI)” value in [8] is on record as 0%.
Turning to `O=c1[nH]c(=O)n([C@@H]2O[C@H](CO)[C@@H](O)[C@H]2O)cc1C#CC(O)c1ccccc1` (stereo not given in full), the CC50 in data set [1] was 65.4 µM; in data set [4] it was 34.2 µM; in [5] it was 0.9 µM. The MIC50 in data set [2] came out at 1.1 mg/L (≈ 2.94 µM). In data set [7], the “growth inhibition (GI)” value worked out at 100%.
Turning to `CCCCC#Cc1c[nH]c(=O)[nH]c1=O`, the figures for the half-maximal cytotoxic concentration (CC50) in [1], in data set [4] and in data set [5] were 253 µM, 250 µM and 113 µM, respectively. For the same molecule, the “growth inhibition (GI)” value in data set [8] was 0%.
As to `O=c1[nH]cc(C#CC2CC2)c(=O)[nH]1`, the CC50 in [1] was 252 µM; in [4] it was 251 µM; in data set [5], 101 µM. Besides, the inhibition of growth at 50 µg/mL in [10] turned out to be 70%. In data set [2], the MIC50 stood at 5.2 mg/L (≈ 29.5 µM). Besides, the inhibition of growth at 100 µg/mL in [6] came out at 90%.
Take `O=c1[nH]c(=O)n([C@@H]2O[C@H](CO)[C@@H](O)[C@H]2O)cc1C#Cc1ccccc1`: the inhibition of growth at 10 µg/mL in [9] came out at 70%. Further, the CC50 in data set [1] was 78.4 µM; in data set [4], 42.5 µM; in data set [5], 1.2 µM. Also, the MIC50 in [2] was 3.2 mg/L (≈ 9.29 µM). The entries for the “growth inhibition (GI)” value in data set [3] and in data set [7] were 90% and 50%, respectively.
Take `CCCCC#Cc1cn([C@@H]2O[C@H](CO)[C@@H](O)[C@H]2O)c(=O)[nH]c1=O`: the inhibition of growth at 10 µg/mL in data set [9] was determined as 10%. Besides, the CC50 in data set [1] stood at 103 µM; in data set [4], 83.2 µM; in data set [5], 11.6 µM. Further, the inhibition of growth at 50 µg/mL in data set [10] was 50%. The MIC50 in data set [2] is 50 mg/L (≈ 154 µM). Moreover, the inhibition of growth at 100 µg/mL in data set [6] was found to be 90%.
As to `C[Si](C)(C)C#Cc1c[nH]c(=O)[nH]c1=O`, the values for the CC50 in [1], in data set [4] and in [5] were 270 µM, 268 µM and 124 µM, respectively. The MIC50 in [2] is 100 mg/L (≈ 480 µM). Also, the inhibition of growth at 100 µg/mL in data set [6] is 50%.
In the case of `O=c1[nH]cc(C#CC(O)c2ccccc2)c(=O)[nH]1` (stereo not given), in [9], the inhibition of growth at 10 µg/mL was 75%. For the same molecule, the figures for the CC50 in [1], in data set [4] and in data set [5] were 242 µM, 237 µM and 38.4 µM, respectively. Besides, in [2], the MIC50 was found to be 2.9 mg/L (≈ 12 µM). Moreover, the “growth inhibition (GI)” value is on record as 90% in [3] and 50% in data set [7].
With `O=c1[nH]c(=O)n([C@@H]2O[C@H](CO)[C@@H](O)[C@H]2O)cc1C#CC1CCCCC1`, the CC50 in data set [1] is 148 µM; in data set [4], 127 µM; in [5], 36.8 µM. The inhibition of growth at 50 µg/mL in data set [10] was 70%. In addition, the MIC50 in [2] came to 18.9 mg/L (≈ 53.9 µM). Moreover, the “growth inhibition (GI)” value in data set [7] worked out at 10%. Besides, the inhibition of growth at 25 µg/mL in data set [11] turned out to be 55%.
Consider `N[C@@H]1CONC1=O` [CYCLOSERINE], for which the inhibition of growth at 10 µg/mL in data set [9] was determined as 67%. Further, the MIC50 in data set [2] was 5.2 mg/L (≈ 50.9 µM). Moreover, the inhibition of growth at 5 µg/mL in [12] was 50%.
With `NNC(=O)c1ccncc1` [ISONIAZID], in [13], the inhibition of growth at 1 µg/mL was found to be 100%. Also, the MIC50 in [2] stood at 0.8 mg/L (≈ 5.83 µM).
In the same order, the values of `CO[C@H]1/C=C/O[C@@]2(C)Oc3c(C)c(O)c4c(O)c(c(/C=N/N5CCN(C)CC5)c(O)c4c3C2=O)NC(=O)/C(C)=C\C=C\[C@H](C)[C@H](O)[C@@H](C)[C@@H](O)[C@@H](C)[C@H](OC(C)=O)[C@@H]1C` [RIFAMPIN] are 100% and 0.7 mg/L (≈ 0.851 µM).
